The target of assay [1] is T1, XA21 (Oryza sativa subsp. indica, UniProt Q1MX30).
T1 sequence (Q1MX30 24-1025): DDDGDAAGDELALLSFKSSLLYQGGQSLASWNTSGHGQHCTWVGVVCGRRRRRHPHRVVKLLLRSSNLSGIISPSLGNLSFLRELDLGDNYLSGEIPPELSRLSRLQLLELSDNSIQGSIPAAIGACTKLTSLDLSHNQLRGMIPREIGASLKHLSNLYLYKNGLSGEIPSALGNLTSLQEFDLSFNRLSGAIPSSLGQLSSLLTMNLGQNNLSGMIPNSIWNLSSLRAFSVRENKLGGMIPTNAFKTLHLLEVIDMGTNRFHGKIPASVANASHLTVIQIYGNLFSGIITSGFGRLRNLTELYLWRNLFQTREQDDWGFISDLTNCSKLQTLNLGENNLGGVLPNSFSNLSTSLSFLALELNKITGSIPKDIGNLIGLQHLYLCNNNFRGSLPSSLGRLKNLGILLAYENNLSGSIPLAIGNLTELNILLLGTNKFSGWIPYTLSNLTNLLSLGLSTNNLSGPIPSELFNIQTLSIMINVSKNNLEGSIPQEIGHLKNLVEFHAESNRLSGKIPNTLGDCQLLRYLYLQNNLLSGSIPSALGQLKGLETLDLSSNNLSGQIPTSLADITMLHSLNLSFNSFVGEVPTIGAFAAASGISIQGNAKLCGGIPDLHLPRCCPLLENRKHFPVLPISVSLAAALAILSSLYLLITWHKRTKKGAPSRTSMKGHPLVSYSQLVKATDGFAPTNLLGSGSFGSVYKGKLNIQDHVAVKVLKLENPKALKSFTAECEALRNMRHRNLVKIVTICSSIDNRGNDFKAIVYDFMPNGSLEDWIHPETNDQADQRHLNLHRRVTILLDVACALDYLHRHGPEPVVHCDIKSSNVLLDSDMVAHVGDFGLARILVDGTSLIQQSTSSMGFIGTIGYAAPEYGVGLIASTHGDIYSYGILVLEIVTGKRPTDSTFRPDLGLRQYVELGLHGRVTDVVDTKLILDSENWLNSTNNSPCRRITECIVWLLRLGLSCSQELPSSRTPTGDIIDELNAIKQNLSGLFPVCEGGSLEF
Nature of the assay: ROS production. It is filed as cell-based, rice (Oryza sativa ssp. japonica). Summed up:
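Leaves of 4- to 6-week-old hydroponic Kitaake and Ubi::XA21 plants were cut along the midvein into 1–1.5 mm pieces and floated overnight on autoclaved ddH2O. Two pieces per well went into L-012 plus horseradish peroxidase (0.5 to 2 mg/ml), with peptide or mock (ddH2O or peptide buffer). Chemiluminescence was read for 3 h at 0.5 s per reading, n = 6. EC50 was the half-maximal total 3-h ROS over a peptide concentration series.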

For assay [2], the target named is T1, XA21. As to the kind of experiment: Ethylene production in Ubi::XA21 rice leaves. The assay is classed as cell-based, rice (Oryza sativa ssp. japonica). The note with it: 1 μM peptide, 4 hours, gas chromatography, n = 3, Fig. 3C. The method, boiled down:
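Ubi::XA21 Kitaake plants (3–4 weeks, hydroponic) were used. Leaves were cut into ~0.3 to 0.5 mm strips and floated on water overnight at room temperature. Strips were then incubated with water or peptide (1 μM) in sealed tubes. Ethylene accumulated in the headspace over 4 h was measured by gas chromatography.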

Non-standard residues stand in square brackets, D forms with d. Residues, ends and D or L forms follow the SMILES beside them. sY = N[C@@H](Cc1ccc(OS(=O)(=O)O)cc1)C(=O)O

As for `CC(C)C[C@H](N)C(=O)N[C@@H](Cc1c[nH]c2ccccc12)C(=O)N[C@@H](CCCCN)C(=O)N[C@@H](Cc1c[nH]cn1)C(=O)N[C@H](C(=O)NCC(=O)NCC(=O)NCC(=O)N[C@@H](CC(=O)O)C(=O)N[C@@H](Cc1ccc(OS(=O)(=O)O)cc1)C(=O)N1CCC[C@H]1C(=O)N1CCC[C@H]1C(=O)N1CCC[C@H]1C(=O)NCC(=O)N[C@@H](C)C(=O)N[C@@H](CC(N)=O)C(=O)N1CCC[C@H]1C(=O)N[C@@H](CCCCN)C(=O)N[C@@H](Cc1c[nH]cn1)C(=O)N[C@@H](CC(=O)O)C(=O)N1CCC[C@H]1C(=O)N1CCC[C@H]1C(=O)N1CCC[C@H]1C(=O)N[C@@H](CCCNC(=N)N)C(=O)O)C(C)C` [RaxX24-sY] (H-LWKHVGGGD[sY]PPPGANPKHDPPPR-OH; N-terminus and C-terminus assumed), the EC50 (usually the concentration at which the effect is half-maximal) in assay [1] was approximately 30 nM.
For HVGGGDYPPPGANPKHDPPPR [RaxX21-Y], in assay [2], the “Ethylene production, result in words” value is recorded as “but not RaxX21-Y”.

These data come from paper PMC4646787 (Science Advances, 2015).
